Publication PMC4938124 (Biochemistry, 2015)

Assays:
hIYD·flhq [1] = target: T1, hIYD·flhq (Homo sapiens, UniProt Q6PHW0); assay: Stopped-flow oxidation of hIYD·flhq by oxygen; format: biochemical; conditions: A446, 25 °C, pH 7.4, oxygen 60–610 μM
T1 sequence (Q6PHW0 32-289): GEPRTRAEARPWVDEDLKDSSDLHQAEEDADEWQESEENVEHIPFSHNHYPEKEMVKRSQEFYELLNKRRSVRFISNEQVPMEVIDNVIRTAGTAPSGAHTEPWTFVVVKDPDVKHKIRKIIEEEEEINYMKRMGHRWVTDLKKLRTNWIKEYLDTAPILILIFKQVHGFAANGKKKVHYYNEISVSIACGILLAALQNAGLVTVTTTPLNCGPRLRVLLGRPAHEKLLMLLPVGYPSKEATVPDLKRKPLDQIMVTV
Method in brief: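 hIYD·flhq, made by stoichiometric dithionite titration under anaerobic conditions, 5 μM final, in 500 mM NaCl, 10% glycerol, 1 mM DTT, 50 mM sodium phosphate pH 7.4, 25 °C. Stopped-flow mix with equal volume of same buffer equilibrated with air or 10/50/100% O2 (oxygen solutions 60–610 μM). A446 traces single-exponential; diode-array spectra 4 ms–7 s. kox from linear fit of kobs versus [O2]; three independent measurements averaged.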

hIYD = conditions: estimate, limited by solubility; cited from earlier work
hIYD·flox = target: T2, hIYD·flox (Homo sapiens, UniProt Q6PHW0); assay: Stopped-flow kinetics of halotyrosine binding to hIYD·flox; conditions: relative to Cl-, Br- and I-Tyr
T2 sequence (Q6PHW0 32-289): T1 sequence (Q6PHW0 32-289)
Method in brief: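 hIYD (residues 1–31 removed, SUMO fusion, SUMO cleaved) in 500 mM NaCl, 10% glycerol, 1 mM DTT, 50 mM sodium phosphate pH 7.4, 25 °C. Stopped-flow mixing of equal volumes under air: hIYD·flox 2 μM final with halotyrosine 5–50 μM final. Flavin fluorescence quench (λex 450 nm, λem >530 nm) followed 1 ms–1 s, fit single-exponential. kon from least-squares fit of kobs versus ligand concentration.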

hIYD·flhq [2] = target: T1, hIYD·flhq; assay: Stopped-flow single-turnover oxidation of hIYD·flhq by halotyrosines; format: biochemical; conditions: set by detection threshold of the stopped-flow instrument
Method in brief: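 Anaerobic stopped-flow at 25 °C, pH 7.4 phosphate/NaCl/glycerol/DTT buffer. Dithionite-reduced hIYD·flhq was mixed 1:1 with argon-sparged halotyrosine. At 8 μM enzyme, I-Tyr was 20–200 μM and A446 was followed from 10 ms to beyond 7 s with single-exponential fits. At 5 μM enzyme, substrate was 200 μM, with diode-array spectra from 4 ms plus A360 traces fit single- or double-exponential. Spectra were globally analysed.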

IYD = conditions: cited from earlier work

O=O [oxygen]
kox, second-order rate constant for reaction between hIYD·flhq and oxygen (hIYD·flhq [1]): (9.3 ± 0.3) × 10^3 M^–1 s^–1

N[C@@H](Cc1ccc(O)cc1)C(=O)O [Tyr, tyrosine]
Kd (hIYD): > 1000 µM

N[C@@H](Cc1ccc(O)c(F)c1)C(=O)O [F-Tyr]
binding rate (kon) slower than the other halotyrosines (hIYD·flox): approximately 5 fold
binding rate (kon) slower than the other halotyrosines (hIYD·flox; listed as fluorotyrosine): 5 fold
oxidation of flhq slower than that with I-Tyr (hIYD·flhq [2]): at least 160 fold
dehalogenation by IYD (IYD): inert
